pIC50: −log10 of the molar value.

The target of experiment [1] is T1, Type-1 angiotensin II receptor (Oryctolagus cuniculus, UniProt P34976).
T1 sequence (P34976 whole entry): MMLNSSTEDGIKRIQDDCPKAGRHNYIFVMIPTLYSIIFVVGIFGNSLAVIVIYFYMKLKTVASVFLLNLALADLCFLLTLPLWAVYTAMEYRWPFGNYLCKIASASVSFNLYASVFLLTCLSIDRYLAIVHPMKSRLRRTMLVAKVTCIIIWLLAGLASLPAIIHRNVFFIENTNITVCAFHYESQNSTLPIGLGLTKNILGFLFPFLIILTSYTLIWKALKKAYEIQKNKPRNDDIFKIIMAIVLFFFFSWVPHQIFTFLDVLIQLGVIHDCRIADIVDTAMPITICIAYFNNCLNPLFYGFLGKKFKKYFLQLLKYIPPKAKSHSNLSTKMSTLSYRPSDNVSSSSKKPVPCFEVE
In words: Evaluation of Angiotensin II antagonistic activity by displacement of [125I]-Sar Ile-AII at the rabbit aorta Angiotensin II receptor, type 1. In kind it is tissue-based. Put shortly:
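Rabbit aorta membranes, run without BSA. Competition against [¹²⁵I]Sar¹Ile⁸-AII, in duplicate tubes. Some values are means of two or more separate assays. Standard error is estimated at <30% of the mean.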
Background: In a radioligand displacement assay an active substance lowers the binding of a labelled ligand.

For experiment [2], the system named is Rattus norvegicus. In words: Peak percent inhibition of Angiotensin II pressor response in conscious, normotensive rats at 0.1 mg/kg iv. In kind it is functional. A digest of the protocol:
(§1)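 Male Sprague-Dawley rats (300–400 g), conscious, catheterized for iv dosing and for arterial pressure and heart rate. Compound given iv or po; PEG 400 vehicle in some oral cases. AII 0.1 μg/kg iv boluses at set intervals afterward. % inhibition of the MAP rise was calculated at each time point, and the peak was taken. Averaged from at least two rats unless noted.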

Experiment [3] has as its system Rattus norvegicus. In words: Time to produce onset of action for inhibition of Angiotensin II pressor response in conscious, normotensive rats at 0.1 mg/kg iv. In kind it is functional. A digest of the protocol:
(§2)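 Conscious male Sprague-Dawley rats (300–400 g), instrumented for iv dosing and arterial pressure. A single iv or po bolus of compound (PEG 400 for some oral doses), then repeated AII challenges at 0.1 μg/kg iv. […] Averaged from at least two rats unless noted.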

The test system of experiment [4] is Rattus norvegicus. Kind of experiment: Peak percent inhibition of Angiotensin II pressor response in conscious, normotensive rats at 1 mg/kg po. Format: functional. Put shortly:
as §1

Experiment [5] has as its system Rattus norvegicus. Kind of experiment: Time to produce onset of action for inhibition of Angiotensin II pressor response in conscious, normotensive rats at 1 mg/kg po. In kind it is functional. A digest of the protocol: as §2
The test system of experiment [6] is Rattus norvegicus. Kind of experiment: Time to produce onset of action for inhibition of Angiotensin II pressor response in conscious, normotensive rats at 1 mg/kg iv. Format: functional. Put shortly:
as §2

Experiment [7] has as its system Rattus norvegicus. Kind of experiment: Peak percent inhibition of Angiotensin II pressor response in conscious, normotensive rats at 1 mg/kg iv. Format: functional. A digest of the protocol: as §1
Experiment [8] deals with Rattus norvegicus. In words: Peak percent inhibition of Angiotensin II pressor response in conscious, normotensive rats at 0.3 mg/kg po. Format: functional. Put shortly:
as §1

The test system of experiment [9] is Rattus norvegicus. In words: Time to produce onset of action for inhibition of Angiotensin II pressor response in conscious, normotensive rats at 0.3 mg/kg po. In kind it is functional. A digest of the protocol:
as §2

Experiment [10] concerns Rattus norvegicus. In words: Peak percent inhibition of Angiotensin II pressor response in conscious, normotensive rats at 0.3 mg/kg iv. Format: functional. A digest of the protocol:
as §1

The subject of experiment [11] is Rattus norvegicus. Kind of experiment: Time to produce onset of action for inhibition of Angiotensin II pressor response in conscious, normotensive rats at 0.3 mg/kg iv. In kind it is functional. A digest of the protocol:
as §2

The term pIC50 denotes the IC50 on a negative log10 scale, so that one unit is a factor of ten. Lower therefore signals a large IC50. The compound `CCCCc1nn(-c2ccccc2C)c(C(=O)OCC)c1Cc1ccc(-c2ccccc2-c2nn[nH]n2)cc1` gave a pIC50 in [1] of 7.89.
`CCCCc1nn(-c2ccccc2)c(C(=O)OCC)c1Cc1ccc(-c2ccccc2-c2nnn[nH]2)cc1` had a pIC50 in experiment [1] of 7.09.
Same read-out and setting: with `CCCCc1nn(-c2ccc(OC)cc2[N+](=O)[O-])c(C(=O)O)c1Cc1ccc(-c2ccccc2-c2nnn[nH]2)cc1` the figure was 8.60; with `CCCc1[nH]nc(C(=O)OCC)c1Cc1ccc(-c2ccccc2-c2nnn[nH]2)cc1`, 6.80.
Same read-out and setting: as for `CCCCc1nn(-c2ccc(Cl)cc2Cl)c(C(=O)OCC)c1Cc1ccc(-c2ccccc2-c2nnn[nH]2)cc1`, the figure is 8.17.
As a reminder, the inhibition in vivo is the percentage by which the read-out fell short of the control. The low end stands for little suppression, the high end for strong suppression. In experiment [2], `CCCCc1nn(-c2c(Cl)cccc2Cl)c(C(=O)O)c1Cc1ccc(-c2ccccc2-c2nn[nH]n2)cc1` came in with an inhibition in vivo at 0.1 mg/kg of 80%. This compound also gave a pIC50 in [1] of 9.74. Moreover, the Duration in experiment [3] and in [5] was over 4.5 h throughout. In addition, at 1 mg/kg the inhibition in vivo in [4] was 79%.
Regarding `CCCCc1nn(Cc2ccccc2)c(C(=O)OCC)c1Cc1ccc(-c2ccccc2-c2nnn[nH]2)cc1`, in [1], the pIC50 was under 7.00.
In [1], `CCCCc1n[nH]c(C(=O)OCC)c1Cc1ccc(-c2ccccc2-c2nn[nH]n2)cc1` gave a pIC50 of 6.89. The compound also registered a Duration in [6] of over 5 h. In experiment [7], the inhibition in vivo at 1 mg/kg came out at 80%.
Compound `CCCc1nn(CC(F)(F)F)c(C(=O)OCC)c1Cc1ccc(-c2ccccc2-c2nnn[nH]2)cc1` had a pIC50 in experiment [1] of 7.12.
As to `CCCCc1nn(CCc2ccccc2)c(C(=O)O)c1Cc1ccc(-c2ccccc2-c2nn[nH]n2)cc1`, the pIC50 in experiment [1] is 9.62. Also, the Duration in experiment [6] was over 24 h. For the same compound, at 1 mg/kg the inhibition in vivo in experiment [7] was 95%.
With `CCCCc1nn(-c2c(Cl)cc(Cl)cc2Cl)c(C(=O)O)c1Cc1ccc(-c2ccccc2-c2nnn[nH]2)cc1`, the pIC50 in [1] was 9.30.
Still for that read-out and setting: with `CCCCc1nn(-c2cccc(Cl)c2Cl)c(C(=O)OCC)c1Cc1ccc(-c2ccccc2-c2nnn[nH]2)cc1` the figure was 7.05; with `CCCCc1nn(-c2ccccc2-c2ccccc2)c(C(=O)O)c1Cc1ccc(-c2ccccc2-c2nnn[nH]2)cc1`, 9.19.
Same read-out and setting: with `CCCCc1nn(CC(F)(F)F)c(C(=O)OCC)c1Cc1ccc(-c2ccccc2-c2nn[nH]n2)cc1` the figure was 7.52; with `CCCCc1nn(-c2ccc(OC)cc2)c(C(=O)O)c1Cc1ccc(-c2ccccc2-c2nn[nH]n2)cc1`, 9.10.
On the same count and under the same terms, as for `CCCCc1nn(-c2ccccc2C)c(C(=O)O)c1Cc1ccc(-c2ccccc2-c2nn[nH]n2)cc1`, the figure is 9.34; as for `CCCCc1nn(-c2ccccc2C(F)(F)F)c(C(=O)OCC)c1Cc1ccc(-c2ccccc2-c2nnn[nH]2)cc1`, 7.68; as for `CCCCc1nn(-c2ccccn2)c(C(=O)OCC)c1Cc1ccc(-c2ccccc2-c2nnn[nH]2)cc1`, 7.74.
Compound `CCCCc1nn(-c2ccc(Cl)cc2Cl)c(C(=O)O)c1Cc1ccc(-c2ccccc2-c2nn[nH]n2)cc1` had a pIC50 in experiment [1] of 9.22.
`CCCc1nn(-c2c(Cl)cccc2Cl)c(C(=O)OCC)c1Cc1ccc(-c2ccccc2-c2nn[nH]n2)cc1` gave a pIC50 in [1] of 7.70.
On the same count and under the same terms, as for `CCCCc1nn(-c2c(Cl)cccc2Cl)c(C(=O)OCC)c1Cc1ccc(-c2ccccc2-c2nnn[nH]2)cc1`, the figure is 8.10.
With `CCCCc1nn(-c2cccc(Cl)c2)c(C(=O)O)c1Cc1ccc(-c2ccccc2-c2nn[nH]n2)cc1`, the negative-log IC50 (pIC50) in experiment [1] is 8.64.
As for `O=C(O)c1c(Cc2ccc(-c3ccccc3-c3nn[nH]n3)cc2)c(CC2CC2)nn1-c1c(Cl)cccc1Cl`, in experiment [1], the pIC50 is 8.43.
In experiment [8], `CCCc1nn(-c2c(Cl)cccc2Cl)c(C(=O)O)c1Cc1ccc(-c2ccccc2-c2nn[nH]n2)cc1` gave an inhibition in vivo at 0.3 mg/kg of 56%. Also, the inhibition in vivo at 0.1 mg/kg in experiment [2] is 60%. In experiment [1], this compound gave a pIC50 of 9.16. Further, the Duration in experiment [3] is 5.4 h; in experiment [6], over 6 h; in [5] it was over 23 h; in experiment [9] it was over 3 h. For the same compound, the inhibition in vivo at 1 mg/kg in experiment [4] stood at 87%; in [7], 100%.
For the compound `CCCCc1nn(-c2cccc(Cl)c2)c(C(=O)OCC)c1Cc1ccc(-c2ccccc2-c2nn[nH]n2)cc1`, the pIC50 in experiment [1] is 7.26.
The compound `CCCCc1nn(-c2cc(Cl)ccc2Cl)c(C(=O)OCC)c1Cc1ccc(-c2ccccc2-c2nn[nH]n2)cc1` gave a pIC50 in [1] of 6.98.
`CCCCc1nn(-c2ccccc2C(F)(F)F)c(C(=O)O)c1Cc1ccc(-c2ccccc2-c2nn[nH]n2)cc1`: the inhibition in vivo at 0.1 mg/kg in experiment [2] was 57%. In [1], the pIC50 was 9.62. Moreover, the Duration in experiment [3] worked out at 3.5 h; in [6], 5.3 h. Also, in [7], the inhibition in vivo at 1 mg/kg turned out to be 100%.
In experiment [1], `CCCCc1nn(-c2ccc(Cl)cc2)c(C(=O)OCC)c1Cc1ccc(-c2ccccc2-c2nn[nH]n2)cc1` showed a negative logarithm of the IC50 (pIC50) of 7.00.
On the same count and under the same terms, as for `CCCCc1nc(-c2ccccc2)c(C(=O)OCC)n1Cc1ccc(-c2ccccc2-c2nn[nH]n2)cc1`, the figure is 7.39.
The same measure, in the same setting: as for `CCCCc1nn(-c2ccc(OC)cc2)c(C(=O)OCC)c1Cc1ccc(-c2ccccc2-c2nnn[nH]2)cc1`, the figure is 7.70.
Same read-out and setting: with `CCCCc1nn(CC(F)(F)F)c(C(=O)O)c1Cc1ccc(-c2ccccc2-c2nn[nH]n2)cc1` the figure was 9.28.
For the compound `CCCc1nn(-c2ccccc2C(F)(F)F)c(C(=O)O)c1Cc1ccc(-c2ccccc2-c2nn[nH]n2)cc1`, the values for the inhibition in vivo at 0.3 mg/kg in experiment [8] and in [10] were 57% and 77%, respectively. This compound gave a pIC50 in [1] of 9.17. Moreover, the Duration in experiment [6] was over 6 h; in experiment [5], over 3.5 h; in experiment [11] it was about 4 h; in experiment [9], over 3.5 h. Further, the inhibition in vivo at 1 mg/kg amounted to 71% in experiment [4] and 100% in [7].
Compound `CCCCc1nn(-c2cc(Cl)ccc2Cl)c(C(=O)O)c1Cc1ccc(-c2ccccc2-c2nnn[nH]2)cc1` had a pIC50 in [1] of 8.49.
In experiment [1], `CCCCc1nn(-c2ccccc2[N+](=O)[O-])c(C(=O)O)c1Cc1ccc(-c2ccccc2-c2nnn[nH]2)cc1` gave a pIC50 of 8.77.
Same read-out and setting: with `CCCc1nn(-c2ccccc2C(F)(F)F)c(C(=O)OCC)c1Cc1ccc(-c2ccccc2-c2nnn[nH]2)cc1` the figure was 7.25.
On the same count and under the same terms, with `CCCCc1nn(-c2ccc(Cl)cc2)c(C(=O)O)c1Cc1ccc(-c2ccccc2-c2nn[nH]n2)cc1` the figure was 8.89.
In experiment [1], `CCCCc1nn(-c2ccccc2Cl)c(C(=O)O)c1Cc1ccc(-c2ccccc2-c2nn[nH]n2)cc1` showed a pIC50 of 9.46. Further, the inhibition in vivo at 0.3 mg/kg in experiment [10] came to 73%. For the same compound, the Duration in [6] is over 6 h; in experiment [5], over 3 h; in experiment [11] it was about 3.8 h. Further, the inhibition in vivo at 1 mg/kg in experiment [4] was 64%; in experiment [7] it was 93%.
As to `CCCc1nn(Cc2ccccc2)c(C(=O)OCC)c1Cc1ccc(-c2ccccc2-c2nn[nH]n2)cc1`, the pIC50 in experiment [1] is 7.66.
Same read-out and setting: with `CCCc1nc(C(F)(F)C(F)(F)F)c(C(=O)O)n1Cc1ccc(-c2ccccc2-c2nnn[nH]2)cc1` the figure was 8.96; with `CCCCc1nn(-c2ccccc2-c2ccccc2)c(C(=O)OCC)c1Cc1ccc(-c2ccccc2-c2nn[nH]n2)cc1`, 7.64; with `CCCCc1nn(-c2cccc(Cl)c2Cl)c(C(=O)O)c1Cc1ccc(-c2ccccc2-c2nnn[nH]2)cc1`, 9.11.
On to `CCCCc1nn(-c2ccccc2Cl)c(C(=O)OCC)c1Cc1ccc(-c2ccccc2-c2nn[nH]n2)cc1`, for which the pIC50 in [1] is 7.89. The values for the inhibition in vivo at 1 mg/kg in [4] and in experiment [7] were 50% and 43%, respectively. The compound further came in with a Duration in [5] of over 2.5 h.
For `CCCCc1nn(-c2ccccc2[N+](=O)[O-])c(C(=O)OCC)c1Cc1ccc(-c2ccccc2-c2nnn[nH]2)cc1`, the pIC50 in experiment [1] is 8.02.
Same read-out and setting: with `CCCCc1nn(CC)c(C(=O)O)c1Cc1ccc(-c2ccccc2-c2nn[nH]n2)cc1` the figure was 8.57; with `CCOC(=O)c1c(Cc2ccc(-c3ccccc3-c3nnn[nH]3)cc2)c(CC2CC2)nn1-c1c(Cl)cccc1Cl`, 7.12; with `CCCCc1nn(-c2c(Cl)cc(Cl)cc2Cl)c(C(=O)OCC)c1Cc1ccc(-c2ccccc2-c2nn[nH]n2)cc1`, 7.43.
The same measure, in the same setting: with `CCCCc1nn(-c2ccccn2)c(C(=O)O)c1Cc1ccc(-c2ccccc2-c2nn[nH]n2)cc1` the figure was 8.77.
